Experimental data from paper PMC5221453 (British Journal of Pharmacology, 2016).
Where two headings read alike, the source gives them in different places. Values belong to the compound of their own block, whether it stands above or below them.

Experiments:
human S1P1 receptor = human S1P1 receptor (Homo sapiens, UniProt P21453); assay: Ca2+ mobilization assay, human S1P1 receptor-expressing cells; type: cell-based
cynomolgus monkeys = type: in vivo, cynomolgus monkeys (Macaca fascicularis); settings: conscious monkeys, oral, doses up to 30 mg·kg^−1
healthy subjects [1] = assay: Phase I multiple ascending dose trial: peripheral lymphocyte counts; type: in vivo, human; settings: 0.75 mg, day 21
Outline: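 Healthy men received oral test compound (0.125–0.75 mg) or placebo for 21 days in the fed state. Absolute lymphocyte counts were taken at screening and on days −2, 1–12, 14, 16, 18, 20–25, 28, 35, 42, 56 and 70.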

healthy subjects [2] = assay: Phase I multiple ascending dose trial: heart rate and ECG; type: in vivo, human
Outline: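 Healthy men received oral test compound at 0.125–0.75 mg or placebo for 21 days, fed. Heart rate came from 24 h 12-lead Holter ECG against a day −1 baseline, with telemetry on day 1. Mean hourly rate was fitted by a linear mixed model with a pre-dose covariate. The 1–12 h nadir was compared by ANCOVA (day −1 covariate), giving LS mean differences versus placebo with 95% CI.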

[3] = Phase I multiple ascending dose trial: pharmacokinetic assessment; type: in vivo, human
Outline: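 Healthy men received oral test compound (0.125–0.75 mg, 10 per dose) for 21 days, fed. Blood was sampled on days 1–12, 14, 16, 18, 20–25, 28, 35, 42, 56 and 70. Parent and phosphate metabolite were measured in plasma and urine by validated LC/MS/MS, with LLOQ 0.05 ng·mL−1.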

healthy subjects [4] = assay: Phase I multiple ascending dose trial: adverse events; type: in vivo, human
Outline: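 Randomized, double-blind, placebo-controlled, parallel multiple-ascending-dose study in healthy men aged 18–45. Oral test compound was given at 0.125, 0.25, 0.5 or 0.75 mg (10 subjects per dose) or placebo (n = 10) over 21 days in the fed state. Follow-up visits were on days 28, 35, 42, 56 and 70. Adverse events were recorded throughout the study.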

[5] = tested on: cardiac Na+ and Ca2+ channels in HCMs; assay: Cardiac Na+ and Ca2+ channels in HCMs; type: cell-based, human; settings: data not shown
humans [6] = settings: clinical dose 0.5 mg, ref Schmouder et al., 2012; cited from earlier work
humans [7] = settings: cited from earlier work; for decrease in the lymphocyte count: psoriasis patients, ref Vaclavkova et al., 2014
human S1P4 receptor = target: T1, human S1P4 receptor (Homo sapiens, UniProt O95977); assay: Ca2+ mobilization assay, human S1P4 receptor-expressing cells; type: cell-based
T1 sequence (O95977 1-384): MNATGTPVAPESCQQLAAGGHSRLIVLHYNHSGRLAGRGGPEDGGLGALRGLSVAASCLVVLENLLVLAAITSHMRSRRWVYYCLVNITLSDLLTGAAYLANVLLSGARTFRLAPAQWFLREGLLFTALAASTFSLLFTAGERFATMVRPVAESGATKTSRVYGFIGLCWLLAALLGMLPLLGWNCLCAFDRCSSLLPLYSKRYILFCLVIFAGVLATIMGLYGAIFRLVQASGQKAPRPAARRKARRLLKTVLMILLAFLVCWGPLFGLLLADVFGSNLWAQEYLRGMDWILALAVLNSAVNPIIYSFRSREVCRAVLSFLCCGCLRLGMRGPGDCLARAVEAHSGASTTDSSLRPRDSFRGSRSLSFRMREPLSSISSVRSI

[8] = Tissue distribution in rats; type: in vivo, SD rats; settings: rat, single oral 1 mg·kg^−1 of amiselimod or fingolimod
Outline: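 SD rats fasted 15 h received a single oral 1 mg·kg−1 test compound without anaesthesia. Rats killed at 24 or 48 h were fed at 8 h. Plasma and heart homogenates underwent solid-phase extraction. Parent and phosphate metabolite were measured by LC–MS/MS. Parameters were derived by non-compartmental analysis. Dosing/sampling and analysis were done by separate researchers unaware of treatment.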

human S1P3 receptor = human S1P3 receptor (Homo sapiens, UniProt Q99500); assay: Ca2+ mobilization assay, human S1P3 receptor-expressing cells; type: cell-based
human S1P3 receptor, sequence (Q99500 whole entry): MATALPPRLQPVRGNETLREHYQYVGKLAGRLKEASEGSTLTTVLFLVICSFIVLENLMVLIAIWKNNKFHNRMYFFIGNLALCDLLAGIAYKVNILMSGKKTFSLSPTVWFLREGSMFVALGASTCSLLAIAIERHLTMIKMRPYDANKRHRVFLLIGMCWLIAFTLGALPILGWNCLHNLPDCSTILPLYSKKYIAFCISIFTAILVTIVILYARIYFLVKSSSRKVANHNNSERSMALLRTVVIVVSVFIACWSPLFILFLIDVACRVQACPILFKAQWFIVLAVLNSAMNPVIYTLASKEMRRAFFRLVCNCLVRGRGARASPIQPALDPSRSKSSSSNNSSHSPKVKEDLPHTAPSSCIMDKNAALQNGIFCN

[9] = tested on: GIRK channels in human atrial myocytes; assay: Human GIRK channel assay in human atrial myocytes; type: cell-based; settings: 20 μmol·L^−1 carbachol
Outline: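 Atrial myocytes were isolated from a human atrial specimen taken during cardiac surgery. GIRK current was recorded by whole-cell patch clamp at 37 ± 1°C and elicited by rapid superfusion with 20 μmol·L−1 carbachol. Current was read on a pulse to −100 mV from a −90 mV holding potential. Values were normalized to the carbachol-evoked increase. Four myocytes per condition were analysed by a blinded researcher.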

[10] = humans, ref Gergely et al., 2012, Brooks et al., 2013, Brossard et al.; cited from earlier work
[11] = healthy subjects receiving amiselimod, all doses

human S1P1 receptor, sequence (P21453 whole entry): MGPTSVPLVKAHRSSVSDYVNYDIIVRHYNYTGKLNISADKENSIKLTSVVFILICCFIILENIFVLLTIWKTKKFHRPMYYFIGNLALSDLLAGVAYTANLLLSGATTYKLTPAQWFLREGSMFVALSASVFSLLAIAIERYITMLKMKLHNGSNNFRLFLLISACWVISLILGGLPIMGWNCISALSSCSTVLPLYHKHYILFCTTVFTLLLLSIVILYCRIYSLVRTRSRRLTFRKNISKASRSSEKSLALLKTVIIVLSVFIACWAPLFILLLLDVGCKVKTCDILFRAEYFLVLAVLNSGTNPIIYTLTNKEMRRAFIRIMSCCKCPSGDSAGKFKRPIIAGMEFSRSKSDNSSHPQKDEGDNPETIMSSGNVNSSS

EC50 (human S1P1 receptor): > 1000 nM
agonist activity at S1P1 receptors (human S1P1 receptor; up to 1000 nmol·L^−1): no agonist activity
accumulation ratios (range) ([3]; healthy subjects, after 21 day dosing): 16–29
administered dose excreted in the urine ([3]; healthy subjects, day 21): Less than 0.2%
mean t1/2 ([3]; healthy subjects, plasma, across 0.125–0.75 mg doses): 380 to 420 h
period of accumulation to steady state ([3]; humans, inferred from long t1/2): approximately 10 weeks
Compound: CCCCCCCOc1ccc(CCC(N)(CO)CO)cc1C(F)(F)F.Cl [Amiselimod, 2‐amino‐2‐{2‐[4‐(heptyloxy)‐3‐(trifluoromethyl)phenyl]ethyl}propan‐1,3‐diol hydrochloride]
effect on blood pressure (cynomolgus monkeys): did not affect
effects on heart rate or ECG parameters (PR interval, QRS duration, QT interval, QTc) (cynomolgus monkeys): no effects
decrease in trough lymphocyte counts (healthy subjects [1]): 60%
nadir (1–12 h) mean hourly heart rate, LS mean (healthy subjects [2]; 0.5 mg, day 1): 62.213 bpm
nadir (1–12 h) mean hourly heart rate, LS mean (healthy subjects [2]; 0.75 mg, day 1): 61.952 bpm
ECG Holter transient AV conduction abnormalities, subjects (healthy subjects [2]; 0.125–0.75 mg): five subjects
PR interval, QRS width, QT interval, QTcB interval, QTcF interval and RR interval (healthy subjects [2]; 0.125–0.75 mg): not affected
decrease in heart rate versus placebo (healthy subjects [2]; up to the 0.75 mg dose, day 1): no significant decrease
mild AEs, subjects (healthy subjects [4]; 0.125 mg): 8 subjects
moderate AEs, subjects (healthy subjects [4]; 0.125 mg): 1 subjects
mild AEs, subjects (healthy subjects [4]; 0.25 mg): 4 subjects
mild AEs, subjects (healthy subjects [4]; 0.5 mg): 9 subjects
moderate AEs, subjects (healthy subjects [4]; 0.5 mg): 1 subjects
mild AEs, subjects (healthy subjects [4]; 0.75 mg): 7 subjects
moderate AEs, subjects (healthy subjects [4]; 0.75 mg): 1 subjects
number of subjects reporting AEs (healthy subjects [4]; [11]): 28 subjects
total number of AEs reported (healthy subjects [4]; [11]): 74 AEs
severe AEs or serious AEs (healthy subjects [4]; healthy subjects, during the study): no severe AEs or serious AEs

Compound: CCCCCCCCc1ccc(CCC(N)(CO)CO)cc1 [Fingolimod, fingolimod]
effect on cardiac Na+ and Ca2+ channels [5]: did not affect
decrease in heart rate (humans [6]): 6.2 bpm
lymphocyte counts decreased below the baseline (humans [7]; 0.5 mg, RRMS patients, ref Kappos et al., 2010): 73%

EC50 (human S1P4 receptor; read-out: EC50 values (95% CI), S1P4, agonist activity, intracellular Ca2+ mobilization, geometric mean): 66.3 nM
heart AUC0–last [8]: 17 182 ng·h·g^−1
heart Cmax [8]: 479 ng/g
plasma AUC0–last [8]: 556 ng·h/mL
Compound: CCCCCCCCc1ccc(CC[C@](N)(CO)COP(=O)(O)O)cc1 [Fingolimod‐P, Fingolimod phosphate]
effect on cardiac Na+ and Ca2+ channels [5]: did not affect

EC50 (human S1P1 receptor): 0.18 nM
EC50 (human S1P3 receptor): 0.16 nM
EC50 (human S1P4 receptor): 82.7 nM
Compound: CCCCCCCCCCCCC/C=C/[C@@H](O)[C@@H](N)COP(=O)(O)O [S1P, sphingosine 1‐phosphate]
GIRK current reached, of the maximal current increase evoked by carbachol [9]: more than 90%

Compound: CC(C)Oc1ccc(-c2nc(-c3cccc4c3CC[C@@H]4NCCO)no2)cc1C#N [ozanimod]
lymphocyte count decrease from baseline (humans [7]; 1 mg, healthy volunteers, ref Olson et al., 2013, Sandborn et al., 2015): 65%
t1/2 [10]: 17.1 h

Compound: CCC/N=C1\S/C(=C\c2ccc(OC[C@H](O)CO)c(Cl)c2)C(=O)N1c1ccccc1C [ponesimod]
decrease in the lymphocyte count (humans [7]; 20 mg, Phase II): 56%
decrease in the lymphocyte count (humans [7]; 40 mg, Phase II): 65%
t1/2 [10]: 21.7 to 33.4 h

Compound: CCc1cc(/C(C)=N/OCc2ccc(C3CCCCC3)c(C(F)(F)F)c2)ccc1CN1CC(C(=O)O)C1 [siponimod]
lymphocyte count decrease (humans [7]; 2 mg, RRMS patients, Phase II, ref Selmaj et al., 2013): 70%
t1/2 [10]: 21.9 to 36.3 h
